Laboratory results from ChEMBL document CHEMBL3627702, “Navigating CYP1A Induction and Arylhydrocarbon Receptor Agonism in Drug Discovery. A Case History with S1P1 Agonists” (J Med Chem, 2015).

Columns and labels:
CYP1A2 [1] = assay: Induction of CYP1A2 mRNA expression in rat hepatic microsomes at 30 mg/kg, po QD for 7 days relative to control; type: ADME, organism-based, Liver; conditions: read-out: FC
How it was run: (§1)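 Male rats dosed orally once daily for 7 days. Hepatic mRNA measured by Taqman and expressed as fold induction versus control animals.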

CYP1A2 [2] = assay: Induction of CYP1A2 mRNA expression in human hepatocytes at 10 uM relative to control; type: ADME, cell-based, Hepatocyte; conditions: read-out: FC
CYP1A1 [3] = assay: Induction of CYP1A1 mRNA expression in rat hepatic microsomes at 30 mg/kg, po QD for 7 days relative to control; type: ADME, organism-based, Liver; conditions: read-out: FC; how it was run: as §1
CYP1A1 [4] = assay: Induction of CYP1A1 mRNA expression in rat hepatocytes at 10 uM by Taqman analysis relative to control; type: ADME, cell-based, Hepatocyte; conditions: read-out: FC
CYP1A2 [5] = target: T1, CYP1A2 (Homo sapiens, UniProt P05177); assay: Induction of CYP1A2-mediated 7-ethoxyresorufin O-deethylase activity in human hepatocytes at 5 uM after 10 mins by fluorescence assay relative to control; type: ADME, cell-based, Hepatocyte; conditions: probe 7-ethoxyresorufin, read-out: FC
T1 sequence (P05177 whole entry): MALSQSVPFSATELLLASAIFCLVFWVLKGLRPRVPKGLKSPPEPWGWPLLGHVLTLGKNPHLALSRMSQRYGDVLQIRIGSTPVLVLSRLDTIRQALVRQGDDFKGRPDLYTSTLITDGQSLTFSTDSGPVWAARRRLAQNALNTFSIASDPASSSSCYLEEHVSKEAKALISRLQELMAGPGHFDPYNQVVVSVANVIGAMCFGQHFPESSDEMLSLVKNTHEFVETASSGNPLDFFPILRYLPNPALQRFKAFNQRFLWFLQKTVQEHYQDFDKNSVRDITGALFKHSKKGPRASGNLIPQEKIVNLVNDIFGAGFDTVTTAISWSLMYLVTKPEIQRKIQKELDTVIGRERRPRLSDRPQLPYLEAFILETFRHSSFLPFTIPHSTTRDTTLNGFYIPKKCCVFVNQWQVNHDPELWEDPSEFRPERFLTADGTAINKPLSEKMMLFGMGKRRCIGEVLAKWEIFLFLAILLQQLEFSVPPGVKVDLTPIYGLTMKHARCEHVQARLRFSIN
How it was run: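 Human hepatocytes were treated for 48 h (re-dosed at 24 h), washed, then incubated with 0.5 μM ethoxyresorufin in serum-free medium for 10 min at 37 °C. Resorufin fluorescence read at Ex 530/Em 590 nm. Rate in fluorescence units/min expressed as fold over solvent control.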

CYP1A2 [6] = assay: Induction of CYP1A2 mRNA expression in rat hepatocytes at 10 uM by Taqman analysis relative to control; type: ADME, cell-based, Hepatocyte; conditions: read-out: FC
Rattus norvegicus [7] = assay: Dose normalized AUC in Sprague-Dawley rat at 30 mg/kg, po QD measured on day 4; type: ADME, organism-based; conditions: in vivo
How it was run: (§2)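 Male CD rats (226−325 g), n = 3, given the compound once daily by oral gavage for 4 days. Vehicle was 1% (w/v) methylcellulose aq suspension at 3−6 mg/mL, dosed at 5 mL/kg (target 15−30 mg/kg). Tail vein blood was taken on days 1 and 4 up to 24 h postdose. Blood was diluted 1:1 with water, extracted by acetonitrile protein precipitation and analysed by LC−MS/MS against calibration standards in diluted blood.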

[8] = Lipophilicity, log D of the compound at pH 7.4; type: physicochemical; conditions: buffer
CYP1A1 [9] = assay: Induction of CYP1A1 mRNA expression in Sprague-Dawley rat hepatic microsomes at 30 mg/kg, po QD for 4 days relative to control; type: ADME, organism-based, Liver; conditions: read-out: FC
How it was run: (§3)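 Male CD rats (226–325 g, n = 3) were dosed by oral gavage once daily for 4 days as a 1% w/v aqueous methylcellulose suspension (3–6 mg/mL, 5 mL/kg). At the end of the study, a left lateral liver lobe section was placed in RNALater and homogenised in TRIzol. RNA was purified, DNase-treated and converted to cDNA, and Cyp1a1 was read on low-density TaqMan arrays.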

[10] = AUC in Sprague-Dawley rat at 30 mg/kg, po QD measured on day 4; type: ADME, organism-based; conditions: in vivo; how it was run: as §2
[11] = AUC in Sprague-Dawley rat at 30 mg/kg, po QD measured on day 1; type: ADME, organism-based; conditions: in vivo; how it was run: as §2
CYP1A2 [12] = assay: Induction of CYP1A2 mRNA expression in Sprague-Dawley rat hepatic microsomes at 30 mg/kg, po QD for 4 days relative to control; type: ADME, organism-based, Liver; conditions: read-out: FC
[13] = Cmax in Sprague-Dawley rat at 30 mg/kg, po QD measured on day 1; type: ADME, organism-based; parameters: dose 30 mg/kg, route oral; conditions: in vivo; how it was run: as §2
Rattus norvegicus [14] = assay: Dose normalized AUC in Sprague-Dawley rat at 30 mg/kg, po QD measured on day 1; type: ADME, organism-based; conditions: in vivo; how it was run: as §2
[15] = Oral bioavailability in CD rat at 3 mg/kg; type: ADME, organism-based; conditions: in vivo
How it was run: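 Male CD rats cannulated in the femoral and jugular veins, n = 3, crossover design. Day 1: 1 h iv infusion at 1 mg/kg (0.2 mg/mL in ≤5% DMSO/≥95% 10% Kleptose in saline, 5 mL/kg/h). Day 2: oral gavage at 3 mg/kg (0.6 mg/mL in 1% methylcellulose, 5 mL/kg). Blood assayed by LC–MS/MS after acetonitrile precipitation.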

[16] = Cmax in Sprague-Dawley rat at 30 mg/kg, po QD measured on day 4; type: ADME, organism-based; parameters: dose 30 mg/kg, route oral; conditions: in vivo; how it was run: as §2
[17] = Cmax in Sprague-Dawley rat at 15 mg/kg, po QD measured on day 1; type: ADME, organism-based; parameters: dose 15 mg/kg, route oral; conditions: in vivo; how it was run: as §2
CYP1A1 [18] = assay: Induction of CYP1A1 mRNA expression in Sprague-Dawley rat hepatic microsomes at 15 mg/kg, po QD for 4 days relative to control; type: ADME, organism-based, Liver; conditions: read-out: FC; how it was run: as §3
[19] = AUC in Sprague-Dawley rat at 15 mg/kg, po QD measured on day 4; type: ADME, organism-based; conditions: in vivo; how it was run: as §2
[20] = Cmax in Sprague-Dawley rat at 15 mg/kg, po QD measured on day 4; type: ADME, organism-based; parameters: dose 15 mg/kg, route oral; conditions: in vivo; how it was run: as §2
[21] = AUC in Sprague-Dawley rat at 15 mg/kg, po QD measured on day 1; type: ADME, organism-based; conditions: in vivo; how it was run: as §2
CYP1A2 [22] = assay: Induction of CYP1A2 mRNA expression in Sprague-Dawley rat hepatic microsomes at 15 mg/kg, po QD for 4 days relative to control; type: ADME, organism-based, Liver; conditions: read-out: FC
Rattus norvegicus [23] = assay: Dose normalized AUC in Sprague-Dawley rat at 15 mg/kg, po QD measured on day 4; type: ADME, organism-based; conditions: in vivo; how it was run: as §2
Rattus norvegicus [24] = assay: Dose normalized AUC in Sprague-Dawley rat at 15 mg/kg, po QD measured on day 1; type: ADME, organism-based; conditions: in vivo; how it was run: as §2
[25] = Dissociation constant, pKa of the compound; type: physicochemical
[26] = AUC in Sprague-Dawley rat at 19 mg/kg, po QD measured on day 4; type: ADME, organism-based; conditions: in vivo; how it was run: as §2
CYP1A1 [27] = assay: Induction of CYP1A1 mRNA expression in Sprague-Dawley rat hepatic microsomes at 19 mg/kg, po QD for 4 days relative to control; type: ADME, organism-based, Liver; conditions: read-out: FC; how it was run: as §3
Rattus norvegicus [28] = assay: Dose normalized AUC in Sprague-Dawley rat at 19 mg/kg, po QD measured on day 1; type: ADME, organism-based; conditions: in vivo; how it was run: as §2
[29] = AUC in Sprague-Dawley rat at 19 mg/kg, po QD measured on day 1; type: ADME, organism-based; conditions: in vivo; how it was run: as §2
CYP1A2 [30] = assay: Induction of CYP1A2 mRNA expression in Sprague-Dawley rat hepatic microsomes at 19 mg/kg, po QD for 4 days relative to control; type: ADME, organism-based, Liver; conditions: read-out: FC
[31] = Cmax in Sprague-Dawley rat at 19 mg/kg, po QD measured on day 4; type: ADME, organism-based; parameters: dose 19 mg/kg, route oral; conditions: in vivo; how it was run: as §2
Rattus norvegicus [32] = assay: Dose normalized AUC in Sprague-Dawley rat at 19 mg/kg, po QD measured on day 4; type: ADME, organism-based; conditions: in vivo; how it was run: as §2
[33] = Cmax in Sprague-Dawley rat at 19 mg/kg, po QD measured on day 1; type: ADME, organism-based; parameters: dose 19 mg/kg, route oral; conditions: in vivo; how it was run: as §2

Cc1c(-c2noc(-c3ccc(OC(C)C)c(C#N)c3)n2)ccc2c1CCN(CCC(=O)O)C2
fold induction at 168 h (CYP1A2 [1]): 1 | fold induction at 10 µM (CYP1A2 [2]): 0.2 | fold induction at 168 h (CYP1A1 [3]): 3 | fold induction at 10 µM (CYP1A1 [4]): < 1 | fold induction at 10 min, 5 µM (CYP1A2 [5]): 1.1 | fold induction at 10 µM (CYP1A2 [6]): < 1

CC(C)Oc1ccc(-c2nc(-c3ccc4c(c3)CCN(C(CO)CO)CC4)no2)cc1C#N
AUC/dose (Rattus norvegicus [7]): 59 kg·min/L | logD [8]: 2.78 | fold induction at 96 h (CYP1A1 [9]): 604 | AUC [10]: 23100 ng·h/mL | AUC [11]: 23000 ng·h/mL | fold induction at 96 h (CYP1A2 [12]): 7.3 | Cmax [13]: 1600 ng/mL | AUC/dose (Rattus norvegicus [14]): 48 kg·min/L | bioavailability [15]: 68% | Cmax [16]: 1380 ng/mL

Cc1c(-c2noc(-c3ccc(OC(C)C)c(C#N)c3)n2)ccc2c1CCN(C(CO)CO)C2
AUC/dose (Rattus norvegicus [7]): 16 kg·min/L | logD [8]: 2.76 | fold induction at 96 h (CYP1A1 [9]): 1.4 | AUC [10]: 7640 ng·h/mL | AUC [11]: 4420 ng·h/mL | fold induction at 96 h (CYP1A2 [12]): 1.5 | Cmax [13]: 440 ng/mL | AUC/dose (Rattus norvegicus [14]): 9 kg·min/L | Cmax [16]: 790 ng/mL

CC(C)Oc1ccc(-c2nc(-c3cccc4c3CCN(C(CO)CO)C4)no2)cc1C#N
Cmax [17]: 900 ng/mL | fold induction at 96 h (CYP1A1 [18]): 1.6 | logD [8]: 2.58 | AUC [19]: 13900 ng·h/mL | Cmax [20]: 940 ng/mL | AUC [21]: 12100 ng·h/mL | fold induction at 96 h (CYP1A2 [22]): 2 | AUC/dose (Rattus norvegicus [23]): 56 kg·min/L | AUC/dose (Rattus norvegicus [24]): 48 kg·min/L | pKa [25]: 7.3

Cc1c(-c2noc(-c3ccc(OC(C)C)c(C#N)c3)n2)ccc2c1CCN(C[C@H](O)CO)C2
AUC/dose (Rattus norvegicus [7]): 9 kg·min/L | logD [8]: 2.7 | fold induction at 96 h (CYP1A1 [9]): 64 | AUC [10]: 3600 ng·h/mL | AUC [11]: 4440 ng·h/mL | fold induction at 96 h (CYP1A2 [12]): 10 | Cmax [13]: 770 ng/mL | AUC/dose (Rattus norvegicus [14]): 9 kg·min/L | pKa [25]: 7.7 | Cmax [16]: 500 ng/mL

Cc1c(-c2nnc(-c3ccc(OC(C)C)c(C#N)c3)s2)ccc2c1CCN(C(CO)CO)C2
logD [8]: 2.33 | AUC [26]: 27800 ng·h/mL | fold induction at 96 h (CYP1A1 [27]): 1.7 | AUC/dose (Rattus norvegicus [28]): 61 kg·min/L | AUC [29]: 19100 ng·h/mL | fold induction at 96 h (CYP1A2 [30]): 1 | Cmax [31]: 2320 ng/mL | pKa [25]: 7.2 | AUC/dose (Rattus norvegicus [32]): 89 kg·min/L | Cmax [33]: 1750 ng/mL

Cc1c(-c2noc(-c3ccc(OC(C)C)c(C#N)c3)n2)ccc2c1CCN(C[C@@H](O)CO)CC2
logD [8]: 2.36 | AUC [26]: 26000 ng·h/mL | fold induction at 96 h (CYP1A1 [27]): 126 | AUC/dose (Rattus norvegicus [28]): 65 kg·min/L | AUC [29]: 20800 ng·h/mL | fold induction at 96 h (CYP1A2 [30]): 1.7 | Cmax [31]: 1530 ng/mL | pKa [25]: 8.4 | AUC/dose (Rattus norvegicus [32]): 83 kg·min/L | Cmax [33]: 1290 ng/mL

Cc1c(-c2noc(-c3ccc(OC(C)C)c(C#N)c3)n2)ccc2c1CCN(C(CO)CO)CC2
Cmax [17]: 550 ng/mL | fold induction at 96 h (CYP1A1 [18]): 275 | logD [8]: 2.64 | AUC [19]: 11500 ng·h/mL | Cmax [20]: 670 ng/mL | AUC [21]: 9100 ng·h/mL | fold induction at 96 h (CYP1A2 [22]): 1.9 | AUC/dose (Rattus norvegicus [23]): 46 kg·min/L | AUC/dose (Rattus norvegicus [24]): 36 kg·min/L | pKa [25]: 8.2
